From PubChem BioAssay
NR2E3 ag-1 – agonists of human NR2E3 nuclear receptor; CHO-S Gal4-NCOR/VP16-NR2E3 two-hybrid, luciferase; inhibition of corepressor binding, % at 3.98 µM; actives 0.35% (n = 360,000); AID 602229;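 active means inhibition above the mean of all tested compounds plus 3 SD, cut at about 70% in these data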;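 further: 0% = DMSO with NR2E3 transfected cells and 100% = cells lacking NR2E3 construct; higher means lower luciferase signal from less NR2E3 corepressor binding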
Target sequence (Q9Y5X4 whole entry, looked up, the tested form may be a part): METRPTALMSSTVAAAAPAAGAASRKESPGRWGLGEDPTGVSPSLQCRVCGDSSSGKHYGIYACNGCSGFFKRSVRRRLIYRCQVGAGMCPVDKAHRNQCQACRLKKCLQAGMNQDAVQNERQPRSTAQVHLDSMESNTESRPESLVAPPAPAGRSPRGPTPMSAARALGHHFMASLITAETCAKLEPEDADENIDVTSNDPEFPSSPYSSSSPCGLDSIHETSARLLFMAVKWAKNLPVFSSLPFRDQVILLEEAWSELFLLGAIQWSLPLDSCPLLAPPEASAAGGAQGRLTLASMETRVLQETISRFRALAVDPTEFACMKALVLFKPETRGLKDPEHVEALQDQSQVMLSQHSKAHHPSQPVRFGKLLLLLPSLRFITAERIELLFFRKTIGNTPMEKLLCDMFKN
VLA-4 inh – inhibition in a human VLA-4 binding assay. VLA-4 expressing cells, ligand binding flow cytometry. inhibition, % (about 7 µM as worked out from the volumes in the protocol). actives 0.2% (n = 330,000); in the data active means inhibition above about 50%
PG9 binder – PG9 antibody binding by small molecule | AID 624416 | actives 0.43% (n = 360,000) | inhibition, % at 6.7 µM | TR-FRET gp120-PG9 antibody binding; in the data active means inhibition above about 8.5%
NR2E3 ag-2 – NR2E3 (human) agonism; AID 2300; actives 0.12% (n = 320,000); GST-NR2E3/biotin-RetCOR TR-FRET, 1536-well; inhibition of corepressor binding, % at 4.78 µM; Q9Y5X4;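 active means percent inhibition above the cutoff of mean plus 3 SD of all tested compounds, set per screening campaign, cut at about 20% in these data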;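 further: 0% = DMSO wells and 100% = biotin wells as full block of FRET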
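System: GST-tagged NR2E3 plus biotinylated RetCOR corepressor; Buffer or medium: pH 7.5 Tris-based buffer; Probe or stimulus: RetCOR corepressor, biotinylated, 7 nM; Doses: compound at 4.8 µM, single dose; Schedule: 5 h incubation at 4 °C; Technique: time-resolved FRET; Evaluation: percent inhibition of TR-FRET ratio; Replication: one well per compound, singlicate testing.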
NR1D1 modulator – modulates human Rev-erb alpha binding to DNA | actives 0.79% (n = 370,000) | Rev-erbα–FITC-DNA binding, fluorescence polarization, 90 min | activity, % at 10 µM | P20393 | AID 1259318;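 active means activity above about 14%, limit read from the data; passing the limit was not always enough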;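 further: 0% = DMSO wells with 35 nM protein and 100% = DMSO wells with 750 nM protein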
NR2E3 ag confirm-1 – confirmation of human NR2E3 nuclear receptor agonists; shares compounds with NR2E3 ag-2; cell-free NR2E3 corepressor release, TR-FRET, 5 h; activation (reported as inhibition), % at 3.98 µM; actives 39% (n = 360); AID 2379; in the data active means activation above about 20%
PPARg-NCOR2 ctr – counter-screen for NR2E3 agonists: human PPARgamma-NCOR2 interaction agonists; shares compounds with NR2E3 ag-2; TR-FRET PPARg-NCOR2 coregulator interaction, biochemical; inhibition, % at 3.98 µM; actives 45% (n = 360); in the data active means inhibition above about 20%;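 further: 0% = DMSO vehicle and 100% = wells without protein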
NR2E3 ag confirm-2 – NR2E3 agonism confirmed in two-hybrid assay | shares compounds with NR2E3 ag-1 | CHO-S mammalian two-hybrid NR2E3-NCOR, luciferase luminescence | inhibition, % at 3.98 µM | actives 51% (n = 2,300) | AID 624378;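 active means average inhibition above a cutoff equal to the mean inhibition of all tested compounds plus one SD, cut at about 70% in these data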;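 further: 0% = DMSO in NR2E3 cells and 100% = DMSO in cells lacking NR2E3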
GAL4-VP16 luc – counter-screen for NR2E3 agonists: GAL4-VP16 reporter inhibitors. shares compounds with NR2E3 ag-1. CHO-S GAL4-VP16 luciferase reporter, luminescence. inhibition, % at 3.98 µM. actives 29% (n = 2,300). AID 624379;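 active means mean inhibition above a cutoff equal to the average over all tested compounds plus one standard deviation, cut at about 70% in these data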;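 further: luciferase from a UAS reporter driven by GAL4-VP16 transactivation; 0% = DMSO with VP16-transfected cells and 100% = DMSO with cells lacking VP16; higher means less reporter light so more repression of VP16 activity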
PG9 bind confirm – PG9 antibody binding, confirmed; shares compounds with PG9 binder; TR-FRET PG9 antibody binding, biochemical; inhibition, % at 6.7 µM; actives 90% (n = 1,500); in the data active means inhibition above about 9%
PGV04 counter – binds control antibody PGV04 in PG9 binder counter-screen | shares compounds with PG9 binder | TR-FRET PGV04 antibody-gp120 binding, biochemical | inhibition, % at 6.7 µM | actives 95% (n = 1,500) | AID 651604; in the data active means inhibition above about 9.5%
Numbers without * were called inactive; / = not tested or not shown. A selection: hits, their analogues and other compounds. The true share with any hit is near 1.6%.

SMILES | NR2E3 ag-1 | VLA-4 inh | PG9 binder | NR2E3 ag-2 | NR1D1 modulator | NR2E3 ag confirm-1 | PPARg-NCOR2 ctr | PG9 bind confirm | PGV04 counter | others
Cc1cc(C(=O)N2CCCC(N3CCN(c4cccc(Cl)c4)CC3)C2)nc(C)n1 (centres undefined) | -16 | 11 | 0 | 2 | 2 | / | / | / | /
O=C(CSc1nc2ccccc2c(=O)n1Cc1ccccc1)NCc1ccco1 | -11 | 4 | 20* | 31* | 8 | 4 | 12 | 21* | 25*
O=C(Nc1cccc(C(F)(F)F)c1)OC1CC2CC1[C@H]1CCCCN1[C@H]2Cc1ccccc1 (some centres undefined) | / | / | / | / | 11 | / | / | / | /
COc1cnc(-c2ccccn2)nc1Oc1ccc(Cl)c2ccccc12 | 64 | 2 | -1 | 0 | -2 | / | / | / | / | NR2E3 ag confirm-2=11;GAL4-VP16 luc=35
O=C1c2ccccc2C(c2nnnn2-c2ccc3c(c2)OCCO3)N1Cc1cccnc1 (centres undefined) | -29 | / | 0 | / | 3 | / | / | / | /
O=C(O)c1cc(-c2cccs2)nc2ccc(Br)cc12 | -35 | 7 | 40* | 41* | 6 | 41* | 53* | 54* | 77*
CCN(CC)CCCN1C(=O)C(O)=C(C(=O)c2cc3ccccc3o2)C1c1ccccn1 (centres undefined) | -7 | 6 | 25* | 22* | -7 | 24* | 24* | 55* | 72*
O=C(O)c1cc(-c2cccnc2)nc2ccc(Br)cc12 | 0 | 6 | 44* | 56* | -5 | 58* | 57* | 56* | 69*
O=C(O)c1cc(-c2ccc3c(c2)OCO3)nc2ccc(Br)cc12 | -43 | -12 | 20* | 38* | 0 | 44* | 55* | 28* | 34*
C#CCN(C)S(=O)(=O)c1ccc(N2CCCC2)cc1Br | / | / | / | / | -2 | / | / | / | /
O=C(c1ccc(Br)c(S(=O)(=O)N2CCOCC2)c1)N1CCN(C/C=C/c2ccccc2)CC1 | 1 | / | 1 | / | 10 | / | / | / | /
O=C(C1=C(O)C(=O)N(CCCN2CCOCC2)C1c1ccc(Cl)cc1)c1cc2ccccc2o1 (centres undefined) | / | -82 | 20* | 30* | 0 | 28* | 21* | 24* | 30*
COc1cccc(-n2cc(CN(C)Cc3nc(Cc4cccc(F)c4)no3)cn2)c1 | 1 | 8 | -2 | 3 | -6 | / | / | / | /
Cc1[nH]ccc(=O)c1OCc1ccccc1 | -4 | 14 | 0 | 6 | -2 | / | / | / | /
C=CCOc1cccc(C2C(C(=O)c3cc4ccccc4o3)=C(O)C(=O)N2c2cc(C)on2)c1 (centres undefined) | -5 | -3 | 17* | 24* | -3 | 31* | 33* | 22* | 35*
COC(=O)c1cc2ccsc2n1CC(=O)Nc1cc(C)cc(C)c1 | -11 | 15 | 33* | 36* | 16 | 19 | 20* | 38* | 48*
CCOc1ccc(-n2c(SCC(=O)Nc3ccc(S(=O)(=O)Nc4cc(C)nc(C)n4)cc3)nnc2-c2ccc(OC)cc2)cc1 | / | / | / | / | 2 | / | / | / | /
COC(=O)c1cc2c(-c3ccccc3)c(C)c3ccccn3c-2c1C(=O)OC | -35 | -7 | 26* | 28* | 3 | 30* | 29* | 35* | 53*
COCCN(Cc1cc2c(C)cc(C)cc2nc1Cl)C(=O)c1ccccc1F | -2 | 7 | 1 | -4 | 7 | / | / | / | /
C/C(=N\NC(=O)c1nnn(-c2nonc2N)c1-c1ccc2c(c1)OCO2)c1cccs1 | -7 | 0 | -1 | 1 | -4 | / | / | / | /
COc1cccc(N2CCN(CC(=O)NCc3ccc(Cl)cc3)CC2)c1 | / | / | / | / | 1 | / | / | / | /
Cc1cc(N2C(=O)C(O)=C(C(=O)c3cc4ccccc4o3)C2c2cccc(Cl)c2)no1 (centres undefined) | 21 | 22 | 27* | 22* | -2 | 39* | 45* | 40* | 56*
Cc1ccc(C(=O)C2=C(O)C(=O)N(c3ncccn3)C2c2ccc(Cl)cc2)o1 (centres undefined) | 5 | 7 | 19* | 26* | -6 | 19 | 15 | 31* | 39*
Cc1ccc(C(=O)C2=C(O)C(=O)N(Cc3cccnc3)C2c2cccc(Oc3ccccc3)c2)o1 (centres undefined) | / | -5 | 48* | 52* | -3 | 45* | 41* | 47* | 54*
COc1cccc(-c2nnc3sc(-c4ccccc4)nn23)c1 | -30 | -2 | 8 | 2 | 4 | / | / | / | /
COc1ccc(CNS(=O)(=O)c2ccc(-c3cc(C)no3)cc2)cc1 | 51 | 20 | -4 | 5 | 0 | / | / | / | / | NR2E3 ag confirm-2=31;GAL4-VP16 luc=34
O=C(O)C1CCN(c2nc(-c3ccccc3)c3cc(Br)ccc3n2)CC1 | -59 | -3 | 15* | 21* | 1 | 24* | 25* | 17* | 36*
Cc1cc(N2C(=O)C(O)=C(C(=O)c3cc4ccccc4o3)C2c2ccc(Cl)cc2)no1 (centres undefined) | 51 | 0 | 26* | 29* | 7 | 35* | 39* | 33* | 51* | NR2E3 ag confirm-2=88*;GAL4-VP16 luc=59
Cc1cc(N2C(=O)C(O)=C(C(=O)c3cc4ccccc4o3)C2c2ccc(Br)cc2)no1 (centres undefined) | -15 | -5 | 12* | 24* | -2 | 25* | 30* | 32* | 45*
